Data taken from article PMC2749063 (Current eye research, 2009).
Entries after “also recorded” stand apart in the source; their conditions may differ. Like-named read-outs stand apart in the source and are kept apart here. Ends that are not written are not given here.

Tests used:
Ad3 = experiment: Direct viral time kill assay, Ad3; assay type: cell-based, adenovirus; conditions: Ad3, 500 μg/ml peptide, 4 hours; ANOVA p = 0.008
How it was run: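 Ad3 reference strain grown in A549 cells. Peptide stock in sterile water, diluted in tryptone-saline (pH 5.5). Final mix: 500 μg/ml peptide with ~10⁴ PFU/ml virus, or tryptone-saline control, at 37°C. At 1 and 4 h, aliquots diluted in ice-cold medium with 10% FBS, then plated on A549 monolayers (37°C, 5% CO₂). After 8-9 days, gentian violet-stained plaques counted as PFU/ml. Log₁₀ titers by ANOVA/Fisher; 7 repeats.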

bacteria = conditions: cited from earlier work
Ad5 [1] = experiment: TOTO-1 assay, Ad5 capsid integrity; design: species or system adenovirus; conditions: 5 hours at 37°C; for TOTO-1 fluorescence / Ad5 capsid integrity (in words): Ad5, peptide 10-500 μg/ml
HSV-1 [2] = experiment: TOTO-1 assay, HSV-1 envelope/capsid integrity; design: species or system herpes simplex virus type 1; conditions: 5 hours at 37°C
How it was run: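 HSV-1 McKrae grown in Vero cells. Test compound (2-500 μg/ml) incubated with or without virus (~5 × 10⁴ PFU/ml), 5 h, 37°C. Mixture added to 120 nM TOTO-1 in tryptone-saline pH 8.0; fluorescence read at 485/20 nm excitation, 516/20 nm emission. Signal = raw minus peptide- and virus-derived fluorescence; adenovirus DNA standards. Run in duplicate; repeated at least twice on different days.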

HSV-1 [3] = experiment: Increasing Concentration Direct Inhibition Assay, HSV-1; assay type: cell-based, herpes simplex virus type 1
How it was run: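 HSV-1 McKrae strain, grown in Vero cells. Virus incubated with test compound at a range of concentrations in tryptone-saline. Titers were determined by plaque assay. Each concentration has its own tryptone-saline control. Log reduction is the mean titer difference between treated virus and that control.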

Ad5 [4] = experiment: Increasing Concentration Direct Inhibition Assay, Ad5; assay type: cell-based, adenovirus
Ad5 [5] = experiment: Direct viral time kill assay, Ad5; assay type: cell-based, adenovirus; conditions: Ad5, 500 μg/ml peptide; for inhibition of Ad5 vs tryptone-saline control (in words): 4 hours, ANOVA p < 0.001
How it was run: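 Ad5 clinical isolate grown in A549 cells. Peptide stock in sterile water, diluted in tryptone-saline (pH 5.5); mixed with virus to 500 μg/ml final, ~10⁴ PFU/ml; 37°C water bath. Aliquot at 1 h quenched in ice-cold medium with 10% FBS, diluted, plated on A549 monolayers (37°C, 5% CO₂). Gentian violet stain at 7 days, plaques counted, titer as PFU/ml; 7 repeats; log₁₀ ANOVA, Fisher comparisons.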

Substance: Asn-Gln-------------Gly-Arg-His-Phe-Cys-Gly-Gly-Ala-Leu-Ile-His-Ala-Arg-Phe-Val-Met-Thr-Ala-Ala-Ser-Ser-Phe-Gln [Peptide C]
- inhibition of Ad3 vs tryptone-saline control (in words) (Ad3): statistically-significant reduction in viral titers

Substance: Asn-Gln-------------Gly-Arg-His-Phe-Ser-Gly-Gly-Ala-Leu-Ile-His-Ala-Arg-Phe-Val-Met-Thr-Ala-Ala-Ser-Ser-Phe-Gln [Peptide D]
- antibacterial activity (in words) (bacteria; ref Previous studies): inactive
- inhibition of Ad3 vs tryptone-saline control (in words) (Ad3): statistically-significant reduction in viral titers

Substance: IQSPAGQSRCGGFLVREDFVLTAAHCWG (cysteine pairing not given here) [Cathepsin G20-47 peptide, reference compound]
- antibacterial activity (in words) (bacteria): negligible antibacterial activity
- TOTO-1 fluorescence / Ad5 capsid integrity (in words) (Ad5 [1]): minimal fluorescence; also recorded: no disruptive effect on Ad5 capsid integrity

Substance: NQGRHFCGGALIHARFVMTAASCFQ (cysteine pairing not given here) [Peptide A]
- TOTO-1 fluorescence with HSV-1 between 10 and 100 μg/ml (in words) (HSV-1 [2]; HSV-1, peptide 10 to 100 μg/ml): no increase in fluorescence
- TOTO-1 fluorescence with HSV-1 from 100 to 500 μg/ml (in words) (HSV-1 [2]; HSV-1, peptide 100 to 500 μg/ml): increasing fluorescence
- initial inhibitory concentration (HSV-1 [3]; HSV-1, 4 hours incubation): 50 µg/mL
- inhibitory effect (log reduction of viral titers) above 100 μg/ml (HSV-1 [3]; HSV-1, peptide above 100 μg/ml (up to 750 μg/ml), 4 hours incubation): ~2 log reductions
- initial inhibitory concentration (Ad5 [4]; Ad5, 4 hours incubation): 50 µg/mL
- inhibitory effect (log reduction of viral titers) above 100 μg/ml (Ad5 [4]; Ad5, peptide above 100 μg/ml (up to 750 μg/ml), 4 hours incubation): ~2 log reductions
- increase in TOTO-1 fluorescence (Ad5 [1]; Ad5, peptide 500 μg/ml, 120 nM TOTO-1): 65-85%
- TOTO-1 fluorescence / Ad5 capsid integrity (in words) (Ad5 [1]): dose-dependent increase in TOTO-1 fluorescence
- inhibition of Ad5 at 1 hour (in words) (Ad5 [5]; 1 hour incubation, data not shown): significantly inhibited
- inhibition of Ad5 vs tryptone-saline control (in words) (Ad5 [5]): significantly greater inhibitory activity than the tryptone-saline control
- inhibition of Ad3 vs tryptone-saline control (in words) (Ad3): statistically-significant reduction in viral titers

Substance: NQGRHFSGGALIHARFVMTAASCFQ [Peptide B]
- inhibition of Ad5 vs tryptone-saline control (in words) (Ad5 [5]): significantly greater inhibitory activity than the tryptone-saline control
- inhibition of Ad3 vs tryptone-saline control (in words) (Ad3): statistically-significant reduction in viral titers
